Results taken from ChEMBL document CHEMBL4673227, “Development of Gleevec Analogues for Reducing Production of β-Amyloid Peptides through Shifting β-Cleavage of Amyloid Precursor Proteins” (J Med Chem, 2019).
Active and inactive are the calls of the source. The rule behind the calls is not given here.

Columns and labels:
[1] = Stability in human liver microsomes assessed as parent compound remaining level at 1 uM after 1 hrs by HPLC-MS/MS analysis; type: ADME, Microsome; conditions: read-out: Stabilty
[2] = Stability in human liver microsomes assessed as parent compound remaining level at 10 uM after 1 hrs by HPLC-MS/MS analysis; type: ADME, Microsome; conditions: read-out: Stabilty
[3] = Stability in mouse liver microsomes assessed as parent compound remaining level at 10 uM after 0.5 hrs by HPLC-MS/MS analysis; type: ADME, Microsome; conditions: read-out: Stabilty
[4] = Stability in human liver microsomes assessed as parent compound remaining level at 1 uM after 0.5 hrs by HPLC-MS/MS analysis; type: ADME, Microsome; conditions: read-out: Stabilty
[5] = Inhibition of beta secretase in mouse N2a695 cells assessed as reduction in A-beta 42 levels incubated for 5 hrs by ELISA; type: cell-based; conditions: N2a695, 5 h
Summary of the method: (§1)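 Mouse N2a695 cells (N2a overexpressing human APP695), grown in Opti-MEM/DMEM with 5% FBS and geneticin at 37 °C, 5% CO₂. Cells seeded overnight in 6-well plates, >95% confluent, then given fresh medium with compounds (2.5–10 μM, diluted from DMSO stocks) for 5 h. Secreted Aβ40/Aβ42 measured by ELISA or MSD ELISA against DMSO control; 2–3 experiments averaged.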

[6] = Stability in mouse liver microsomes assessed as parent compound remaining level at 10 uM after 1 hrs by HPLC-MS/MS analysis; type: ADME, Microsome; conditions: read-out: Stabilty
[7] = Drug level in C57BL/6J mouse plasma at 50 mg/kg, ip measured after 4 hrs by LC-MS/MS analysis; type: ADME, organism-based
Summary of the method: (§2)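 Mesylate salts in water ([…], 125 μL) given i.p. at 50 or 150 mg/kg to 8-week-old male C57BL/6J mice. Brain and plasma harvested 4 h post-dose and snap-frozen. Brain homogenized and extracted twice with ethanol, plasma extracted with acetonitrile, both with internal standard. Drug quantified by LC-MS/MS; n = 3 or 4.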

[8] = Stability in human liver microsomes assessed as parent compound remaining level at 10 uM after 0.5 hrs by HPLC-MS/MS analysis; type: ADME, Microsome; conditions: read-out: Stabilty
[9] = Inhibition of beta secretase in mouse N2a695 cells assessed as reduction in A-beta 40 levels incubated for 5 hrs by ELISA; type: cell-based; conditions: N2a695, 5 h; summary of the method: as §1
[10] = Stability in mouse liver microsomes assessed as parent compound remaining level at 1 uM after 0.5 hrs by HPLC-MS/MS analysis; type: ADME, Microsome; conditions: read-out: Stabilty
[11] = Stability in mouse liver microsomes assessed as parent compound remaining level at 1 uM after 1 hrs by HPLC-MS/MS analysis; type: ADME, Microsome; conditions: read-out: Stabilty
[12] = Toxicity in mouse up to 150 mg/kg, po QD for 5 days; type: organism-based; conditions: in vivo, 120 h, time 5 day
Summary of the method: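 Wild-type mice given the compound by oral gavage, increasing amounts up to 150 mg/kg once daily for 5 days. Animals observed for signs of toxicity.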

[13] = Drug level in C57BL/6J mouse brain at 50 mg/kg, ip measured after 4 hrs by LC-MS/MS analysis; type: ADME, organism-based; conditions: read-out: Drug uptake; summary of the method: as §2
[14] = Toxicity in mouse N2a695 cells assessed as reduction in cell viability at 5 to 10 uM incubated for 5 hrs; type: cell-based; conditions: n2a695, 5 h, dose 5-10 µM
Summary of the method: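 N2a cells exposed to compounds at 10 μM for 5 h alongside the Aβ assay. Cell viability/density compared with DMSO control.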

[15] = Drug level in brain of wild-type mouse at 50 mg/kg, po after 6 hrs by LC-MS/MS analysis; conditions: in vivo
[16] = Drug level in brain of wild-type mouse at 50 mg/kg, po after 12 hrs by LC-MS/MS analysis; conditions: in vivo
[17] = Drug level in plasma of wild-type mouse at 50 mg/kg, po after 24 hrs by LC-MS/MS analysis; conditions: in vivo
[18] = Drug level in plasma of wild-type mouse at 50 mg/kg, po after 12 hrs by LC-MS/MS analysis; conditions: in vivo
N2a695 [19] = assay: Inhibition of beta secretase in mouse N2a695 cells assessed as reduction in A-beta 42 levels at 5 to 10 uM incubated for 5 hrs by ELISA; type: cell-based; conditions: dose 5-10 µM; summary of the method: as §1
[20] = Drug level in C57BL/6J mouse plasma at 150 mg/kg, ip measured after 4 hrs by LC-MS/MS analysis; type: ADME, organism-based; summary of the method: as §2
N2a [21] = assay: Inhibition of gamma secretase in mouse N2a cells expressing APP-C99 assessed as reduction of A-beta42 levels at 10 uM incubated for 5 hrs by MSD-ELISA relative to control; type: cell-based
Summary of the method: (§3)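 N2a cells transfected with plasmids for full-length APP695 or APP-C99. After 48 h, fresh medium with compounds (10 μM) added for 5 h. Supernatant Aβ40, Aβ42, sAPPα and sAPPβ measured by MSD ELISA against DMSO; BACE IV (2 μM) and DAPT (1 μM) run alongside.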

N2a [22] = assay: Inhibition of gamma secretase in mouse N2a cells expressing APP-C99 assessed as reduction of A-beta40 levels at 10 uM incubated for 5 hrs by MSD-ELISA relative to control; type: cell-based; summary of the method: as §3
N2a695 [23] = assay: Inhibition of beta secretase in mouse N2a695 cells assessed as reduction in A-beta 40 levels at 5 to 10 uM incubated for 5 hrs by ELISA; type: cell-based; conditions: dose 5-10 µM; summary of the method: as §1
[24] = Drug level in C57BL/6J mouse brain at 150 mg/kg, ip measured after 4 hrs by LC-MS/MS analysis; type: ADME, organism-based; conditions: read-out: Drug uptake; summary of the method: as §2
N2a [25] = assay: Inhibition of beta secretase in mouse N2a cells expressing FL APP695 assessed as reduction of A-beta levels at 2 uM incubated for 5 hrs by MSD-ELISA
N2a [26] = assay: Inhibition of gamma secretase in mouse N2a cells expressing FL APP695 assessed as reduction of A-beta levels at 1 uM incubated for 5 hrs by MSD-ELISA; type: cell-based
N2a695 [27] = assay: Inhibition of beta secretase in mouse N2a695 cells assessed as reduction in A-beta 42 levels at 10 uM incubated for 5 hrs by ELISA; type: cell-based; summary of the method: as §1
Mus musculus [28] = assay: Inhibition of FA-soluble A-beta-42 levels in 2xTg AD mouse model at 100 mg/kg, po BID for 4 days and once daily on day 5 by ELISA; type: functional, organism-based
Summary of the method: (§4)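 2xTg AD females (APP Swedish/PS1ΔE9), 5 months old, n = 7 per group. 2a-mesylate 20 mg/mL in water with 0.1% methylcellulose, 100 mg/kg by gavage, or vehicle, twice daily 8 h apart for 4 days, then once on day 5. Euthanized 4 h after last dose. Left hemisphere homogenized in 1% Triton X-100 TBS (pH 7.4), then insoluble Aβ extracted with 70% formic acid and measured by ELISA.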

Mus musculus [29] = assay: Inhibition of FA-soluble A-beta-40 levels in 2xTg AD mouse model at 100 mg/kg, po BID for 4 days and once daily on day 5 by ELISA; type: functional, organism-based; conditions: time 5.0 day; summary of the method: as §4
N2a695 [30] = assay: Inhibition of beta secretase in mouse N2a695 cells assessed as reduction in A-beta 40 levels at 5 uM treated 1 hr after BACE IV treatment and further incubated for 5 hrs by ELISA; type: cell-based
Summary of the method: (§5)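 N2a695 cells pretreated with BACE IV for 1 h, then treated with compound plus BACE IV for 5 h. Secreted Aβ40 and Aβ42 measured by ELISA.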

N2a695 [31] = assay: Inhibition of beta secretase in mouse N2a695 cells assessed as reduction in A-beta 42 levels at 5 uM treated 1 hr after BACE IV treatment and further incubated for 5 hrs by ELISA; type: cell-based; summary of the method: as §5

Structure (SMILES) | IC50 [5] [µM] | concentration at 4 h [7] [nM] | IC50 [9] [µM] | concentration at 4 h [13] [ng/g] | Activity [14] | inhibition (N2a695 [19]) | inhibition (N2a695 [23]) | also measured
Cc1ccc(NC(=O)c2ccc(CCN(C)C)cc2)cc1Nc1nccc(-c2cccnc2)n1 [listing 1 of 2 here] | > 5 | 2500 | > 5 | 27 | Non-Toxic |  |  | remaining at 1 h, 1 µM [1]: 29.2%; remaining at 1 h, 10 µM [2]: 56.5%; remaining at 0.5 h, 10 µM [3]: 15.1%; remaining at 0.5 h, 1 µM [4]: 61.9%; remaining at 1 h, 10 µM [6]: 2.3%; remaining at 0.5 h, 10 µM [8]: 77.1%; remaining at 0.5 h, 1 µM [10]: 7.9%; remaining at 1 h, 1 µM [11]: 1.3%; Activity [12]: Non-Toxic
CS(=O)(=O)O.Cc1ccc(NC(=O)c2ccc(CCN(C)C)cc2)cc1Nc1nccc(-c2cccnc2)n1 |  |  |  |  |  |  |  | Drug uptake [15]: Active; Drug uptake [16]: Not Active; Drug uptake [17]: Not Active; Drug uptake [18]: Active
Cc1ccc(NC(=O)c2ccc(CCN(C)C)cc2C(F)(F)F)cc1Nc1nccc(-c2cccnc2)n1 | > 5 |  | > 5 |  | Non-Toxic | Active | Active | concentration at 4 h [20]: 11600 nM; inhibition (N2a [21]): 25%; inhibition (N2a [22]): 25%; concentration at 4 h [24]: 60 ng/g
C[C@H](NC(=O)Cc1cc(F)cc(F)c1)C(=O)N[C@H](C(=O)OC(C)(C)C)c1ccccc1 |  |  |  |  |  |  |  | inhibition (N2a [25]): Active; inhibition (N2a [26]): Active
CNCCc1ccc(C(=O)Nc2ccc(C)c(Nc3nccc(-c4cccnc4)n3)c2)cc1 |  |  |  |  |  |  |  | inhibition (N2a695 [27]): Active
Cc1ccc(NC(=O)c2ccc(C3CCN(C)CC3)cc2)cc1Nc1nccc(-c2cccnc2)n1 | > 5 |  | > 5 | 127 | Non-Toxic | Active | Active | 
CS(=O)(=O)O.Cc1ccc(NC(=O)c2ccc(CN3CCN(C)CC3)cc2)cc1Nc1nccc(-c2cccnc2)n1 [IMATINIB MESYLATE] |  | 100 |  | < 1 |  |  |  | remaining at 1 h, 1 µM [1]: 15.9%; remaining at 1 h, 10 µM [2]: 66.4%; remaining at 0.5 h, 10 µM [3]: 22.5%; remaining at 0.5 h, 1 µM [4]: 40.4%; remaining at 1 h, 10 µM [6]: 5.1%; remaining at 0.5 h, 10 µM [8]: 95.4%; remaining at 0.5 h, 1 µM [10]: 7.3%; remaining at 1 h, 1 µM [11]: 1.7%
Cc1ccc(NC(=O)c2ccc(CCN(C)C)cc2)cc1Nc1nccc(-c2cccnc2)n1 [listing 2 of 2 here] |  |  |  |  |  | Active | Active | inhibition (Mus musculus [28]): Active; inhibition (Mus musculus [29]): Active; inhibition (N2a695 [30]): Active; inhibition (N2a695 [31]): Active
Cc1ccc(NC(=O)c2ccc(C3CCCN(C)C3)cc2)cc1Nc1nccc(-c2cccnc2)n1 (configuration not stated) | > 5 | 2300 | > 5 | 39 | Non-Toxic | Active | Active | 
Cc1ccc(NC(=O)c2ccc(CCN)cc2)cc1Nc1nccc(-c2cccnc2)n1 |  |  |  |  |  |  |  | inhibition (N2a695 [27]): Active
Cc1ccc(NC(=O)c2ccc(N3CCN(C)CC3)cc2)cc1Nc1nccc(-c2cccnc2)n1 | > 5 | 1000 | > 5 | 21 | Non-Toxic | Active | Active | 
